Assay results gathered from unrelated publications.
Lines come from different studies, so protocols differ.
Target: Cholinesterase (BCHE, Homo sapiens, UniProt P06276)
Effect on: enzyme activity
Action: inhibitor

COc1ccc(S(=O)(=O)Oc2cc(OC)ccc2C=NNC(=O)c2ccc(F)cc2)cc1
IC50 (Ellman): 113 nM

C#CCN(C)CCCCCCOCc1ccc(CN(C)c2c3c(nc4ccc(C)cc24)CCCC3)cc1
IC50 (Ellman): 1270 nM

CSc1ccc(C=NNC(=O)c2cc(-c3cn(C)c4ccccc34)on2)cc1
IC50: > 100000 nM

COc1ccc(S(=O)(=O)Oc2ccccc2C=NNC(=O)c2ccc(F)cc2)cc1
IC50 (Ellman): 114 nM

Cn1cc(-c2cc(C(=O)NN=Cc3ccncc3)no2)c2ccccc21
IC50: > 100000 nM

O=[N+]([O-])c1c[nH]c(-c2n[nH]c(=S)n2/N=C/c2ccc(F)c(O)c2)c1
IC50 (Ellman): 9700 nM

C#CCN(C)CCCCOc1cccc(CN(C)c2c3c(nc4ccccc24)CCCC3)c1
IC50 (Ellman): 370 nM

O=[N+]([O-])c1c[nH]c(-c2n[nH]c(=S)n2/N=C/c2ccc(Br)c(Cl)c2)c1
IC50 (Ellman): 23100 nM

C#CCN(C)CCCCCCCOc1cccc(CN(C)c2c3c(nc4ccccc24)CCCC3)c1
IC50 (Ellman): 310 nM

Cc1ccc(CN2CCN(Cc3nnc(-c4ccccc4)o3)CC2)cc1
IC50 (Ellman): > 10000 nM

COc1ccc(/C=N/n2c(-c3cc([N+](=O)[O-])c[nH]3)n[nH]c2=S)cc1
IC50 (Ellman): 26200 nM

C#CCN(C)CCCCCCOCc1ccc(CN(C)c2c3c(nc4ccccc24)CCCC3)cc1
IC50 (Ellman): 430 nM

Cn1cc(-c2cc(C(=O)NN=Cc3ccccc3Cl)no2)c2ccccc21
IC50: > 100000 nM

O=[N+]([O-])c1c[nH]c(-c2n[nH]c(=S)n2/N=C/c2ccc(Oc3ccccc3)cc2)c1
IC50 (Ellman): 21100 nM

COc1ccc(S(=O)(=O)Oc2ccc3ccccc3c2C=NNC(=O)c2ccc(F)cc2)cc1
IC50 (Ellman): 134 nM

C#CCN(C)CCCCCOc1cccc(CN(C)c2c3c(nc4ccccc24)CCCC3)c1
IC50 (Ellman): 330 nM

COc1cccc(C=NNC(=O)c2cc(-c3cn(C)c4ccccc34)on2)c1O
IC50: > 100000 nM

O=[N+]([O-])c1c[nH]c(-c2n[nH]c(=S)n2/N=C/c2ccc(Cl)cc2[N+](=O)[O-])c1
IC50 (Ellman): 16400 nM

C#CCN(C)CCOc1cccc(CN(C)c2c3c(nc4ccccc24)CCCC3)c1
IC50 (Ellman): 2000 nM

O=[N+]([O-])c1c[nH]c(-c2n[nH]c(=S)n2/N=C/c2c(O)cc(O)cc2O)c1
IC50 (Ellman): 6800 nM

C#CCN(C)CCCOc1cccc(CN(C)c2c3c(nc4ccccc24)CCCC3)c1
IC50 (Ellman): 410 nM

Cn1cc(-c2cc(C(=O)NN=Cc3cccc(Br)c3)no2)c2ccccc21
IC50: > 100000 nM
